Assay results of several laboratories.
Each line is one published result; the experiments were not run side by side.
Target: Dual specificity mitogen-activated protein kinase kinase 1 (MAP2K1, Homo sapiens, UniProt Q02750)

O=C(NCCCN1CCOCC1)c1ccc(Nc2ncc(Cl)c(-c3ccc(Cl)s3)n2)cc1 — remaining binding (binding, competition with immobilised ligand; 1 µM): 63%
C=CC(=O)N1CCC(C(=O)NCC(=O)N2CCN(c3nc(-c4cnc(N)nc4C(F)F)nc(N4CCOCC4)n3)CC2)CC1 — remaining binding (binding, competition with immobilised ligand; 1 µM): 69%
Nc1ncc2c(n1)-c1c([nH]c3ccc(C#CC4CC4)cc13)CCCC2 — remaining binding (binding, competition with immobilised ligand; 1 µM): 100%
COc1ccc2cc(OCC3(C(=O)O)CN(C(=O)c4ccc(F)cc4)C3)ccc2c1 — remaining binding (cell-free assay, competition with immobilised ligand; 1 µM): 100%
C[C@@H](c1ccc(-n2cnc3c(N)ncnc32)cc1)N1CCc2nn(C)c(Cc3ccccc3)c2C1=O — remaining binding (binding, competition with immobilised ligand; 0.1 µM): 89%
COc1cnc(Nc2cccc(S(N)(=O)=O)c2)nc1N1CCN(c2ccccc2)CC1 — remaining binding (binding, competition with immobilised ligand; 1 µM): 90%
CCN(CC)Cc1cc(Nc2ccnc3cc(Cl)ccc23)ccc1O — remaining binding (cell-free assay, competition with immobilised ligand; 0.1 µM): 95%
C[C@@H]1CN(c2ccc3ncc(-c4ccc5[nH]nc(C6CC6)c5c4)n3n2)C[C@H](C)O1 — remaining binding (binding, competition with immobilised ligand; 0.5 µM): 100%
Cc1nc(Nc2ncc(C(=O)Nc3c(C)cccc3Cl)s2)cc(N2CCN(CCO)CC2)n1 — remaining binding (cell-free assay, competition with immobilised ligand; 0.1 µM): 89%
CC(=O)N1CCC(c2ccc(C(=O)NC(=N)N)cc2C(F)(F)F)CC1 — remaining binding (cell-free assay, competition with immobilised ligand; 1 µM): 97%
O=C(c1ccc(Nc2ncc(Cl)c(-c3cc4ccccc4s3)n2)cc1)N1CCC(N2CCCC2)CC1 — remaining binding (binding, competition with immobilised ligand; 1 µM): 21%
COc1cnc(Nc2cccc(S(N)(=O)=O)c2)nc1N1CCN(c2ccccc2)C(=O)C1 — remaining binding (binding, competition with immobilised ligand; 1 µM): 91%
CCCOc1ccc([C@@H]2[C@@H](C(=O)O)[C@H](c3ccc4c(c3)OCO4)CN2CC(=O)Nc2c(CC)cccc2CC)cc1 — remaining binding (cell-free assay, competition with immobilised ligand; 1 µM): 93%
N[C@@H]1CCN(c2nccc(-c3cnn4ncccc34)n2)C1 — remaining binding (binding; 1 µM): 100%
O=C(NCc1ncc(C(F)(F)F)cc1Cl)c1ccc2c(c1)C1(CCS(=O)(=O)CC1)[C@@H](C1CC1)N2S(=O)(=O)c1ccc(F)cc1 — remaining binding (cell-free assay, competition with immobilised ligand; 1 µM): 91%
O=C(NCC1CCOCC1)c1n[nH]cc1NC(=O)c1c(F)cccc1F — remaining binding (binding, competition with immobilised ligand; 1 µM): 100%
c1cnn2ncc(-c3ccnc(N4CCC45COC5)n3)c2c1 — remaining binding (binding, competition with immobilised ligand; 1 µM): 69%
CC(C)(C)c1ccc(-c2nc(CBr)nn2-c2cccc(O)c2)cc1 — remaining binding (cell-free assay, competition with immobilised ligand; 10 µM): 83%
C[C@H](c1ccc(F)cc1)N(Cc1cccc(C(=O)O)c1)C(=O)c1cnc2ccccc2c1 — remaining binding (cell-free assay, competition with immobilised ligand; 1 µM): 100%
CS(=O)(=O)CCNCc1ccc(-c2ccc3ncnc(Nc4ccc(OCc5cccc(F)c5)c(Cl)c4)c3c2)o1 — remaining binding (cell-free assay, competition with immobilised ligand; 0.1 µM): 95%
Cc1nc(Cc2cccc(C(F)(F)F)c2)sc1-c1ccc(C(N)=O)nc1 — remaining binding (cell-free assay, competition with immobilised ligand; 1 µM): 100%
CNC(=O)c1cc(Oc2ccc(NC(=O)Nc3ccc(Cl)c(C(F)(F)F)c3)cc2)ccn1 — remaining binding (cell-free assay, competition with immobilised ligand; 10 µM): 99%
O=C(c1ccc(Nc2ncc(Cl)c(-c3ccc(Cl)s3)n2)cc1)N1CCC(N2CCCC2)CC1 — remaining binding (binding, competition with immobilised ligand; 1 µM): 18%
Cc1ccc(NC(=O)c2ccc(CN3CCN(C)CC3)cc2)cc1Nc1nccc(-c2cccnc2)n1 — remaining binding (cell-free assay, competition with immobilised ligand; 0.1 µM): 95%
C[C@@H](c1cccc(C#N)c1)n1cc(Cl)cc(C(N)=O)c1=N — remaining binding (cell-free assay, competition with immobilised ligand; 1 µM): 80%
COc1cc2ncnc(Nc3ccc(F)c(Cl)c3)c2cc1OCCCN1CCOCC1 — remaining binding (cell-free assay, competition with immobilised ligand; 0.1 µM): 100%
CN(CCCC(F)(F)F)c1nccc(-c2cnn3ncccc23)n1 — remaining binding (binding, competition with immobilised ligand; 1 µM): 99%
Cc1noc([C@H]2C[C@@H](c3ccc(C(F)(F)F)cc3)CN(C(=O)N3CCS(=O)(=O)C3)C2)n1 — remaining binding (cell-free assay, competition with immobilised ligand; 1 µM): 100%
Cc1c(-c2ccccc2)oc2c(C(=O)OCCN3CCCCC3)cccc2c1=O — remaining binding (cell-free assay, competition with immobilised ligand; 0.1 µM): 94%
Cc1cnn2ncc(-c3ccnc(N(C)C)n3)c2c1 — remaining binding (binding; 1 µM): 82%
CN1CC[C@H](c2c(O)cc(O)c3c(=O)cc(-c4ccccc4Cl)oc23)[C@H](O)C1 — remaining binding (cell-free assay, competition with immobilised ligand; 0.1 µM): 92%
C[C@@H]1CCN(c2nccc(-c3cnn4ncccc34)n2)C1 — remaining binding (binding, competition with immobilised ligand; 1 µM): 75%
